Measurements from publication PMC6936558 (Proceedings of the National Academy of Sciences of the …, 2019).
“And” between values parts separate entries of the source, which are not always exact repeats. Equal entries are not always repeated.

Key:
[1] = test system: SpyCatcher003; assay: Isothermal titration calorimetry; type: binding, Streptococcus pyogenes; conditions: PBS pH 7.4, 25 °C
[2] = biological target: SpyCatcher002-555; assay: FRET or BRET
[3] = biological target: SpyCatcher003; assay: SPR
[4] = biological target: SpyCatcher003-555; assay: FRET or BRET
[5] = biological target: SpyCatcher003; assay: covalent reaction followed by SDS/PAGE with Coomassie staining
[6] = biological target: SpyCatcher003-sfGFP; assay: covalent reaction
[7] = test system: SpyCatcher003-sfGFP; assay: Comparison of stages of SpyTag development; type: biochemical; conditions: 10 nM each, 10 min, SPG buffer pH 7.0 + 0.2% BSA, 25 °C; n = 3
[8] = test system: SpyCatcher002-555; assay: Stopped-flow FRET kinetics; type: binding, Streptococcus pyogenes; conditions: PBS pH 7.4, 25 °C; mean ± 1 SD, n = 4
In short: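 Stopped-flow fluorescence with 1:1 mixing at 25 °C in PBS pH 7.4, excitation 480 nm, emission through a 515-nm long-pass filter. The SpyTag variant-mClover3 was at 100 nM final against pseudo-first-order SpyCatcher variant-555 at 400 to 1,000 nM. kon came from a linear fit of the first-phase kobs against SpyCatcher variant concentration.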

[9] = test system: SpyCatcher002-sfGFP; conditions: cited from earlier work

RGVPHIVMVAAYKRYK [SpyTag003 DA-MBP]
affinity by ITC [1]: too tight to measure by ITC

SpyTag002-mClover3 (peptide)
kon [2]: 420000 M⁻¹ s⁻¹

SpyTag003 DA-MBP (peptide)
Kd [3]: 21 nM

SpyTag003 DA-mClover3 (peptide)
dissociation rate constant, first phase of the chase (90% of signal change) [4]: 0.009 s⁻¹ | dissociation rate constant, second phase of the chase (10% of signal change) [4]: 0.002 s⁻¹ | estimated Kd of one version of the complex (dissociation rate constant / kon) [4]: 3 nM and 13 nM | kobs2 (second phase) [4]: 0.08 s⁻¹ | kobs3 (third phase) [4]: 0.004 s⁻¹ | kon [4]: 680000 M⁻¹ s⁻¹

SpyTag003-mClover3 (peptide)
decrease in donor (mClover3) peak fluorescence intensity [4]: 35% | kobs1 (first phase, 500 nM SpyCatcher003-555) [4]: 0.54 s⁻¹ | kobs2 (second phase, 500 nM SpyCatcher003-555) [4]: 0.016 s⁻¹ | kobs3 (third phase, 500 nM SpyCatcher003-555) [4]: 0.004 s⁻¹ | koff [4]: 0.26 s⁻¹ | kon [4]: 620000 M⁻¹ s⁻¹

SpyTag003-maltose binding protein (MBP) (peptide)
percent completion of the covalent reaction (SpyCatcher003 in excess) [5]: > 99% | percent completion of the covalent reaction (SpyTag003 in excess) [5]: > 99% | percent completion of the covalent reaction (10 nM each, 15 min) [6]: > 90%

VPHIVMVDAYKRYK [SpyTag002 T112H]
effect of Tag mutation on reaction rate [7]: enhanced reaction rate

VPTIVMVDAYKRYK [SpyTag002]
association rate constant (kon) [8]: 4.2 ± 0.5 × 10^5 M^−1 s^−1 | improvement of rate of reaction over SpyTag/SpyCatcher ([9]; by phage display selection, SpyTag002 and SpyCatcher002): > 12 fold | second-order rate constant, SpyTag002/SpyCatcher002 ([9]; previously shown): 20000 M⁻¹ s⁻¹
